The record followed here is ChEMBL document CHEMBL3867427, “Cytotoxic Guanidine Alkaloids from a French Polynesian Monanchora n. sp. Sponge” (J Nat Prod, 2016).

A short description of data set [1]: Cytotoxicity against human KB cells assessed as inhibition of cell proliferation at 10 uM after 72 hrs by cell titer 96 aqueous one solution based assay. The data set is classed as functional. Put shortly: (§1)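 KB cells in D-MEM with 10% FCS and antibiotics/fungizone under 5% CO2. 600 cells/well treated 24 h after seeding, 1% DMSO final, against DMSO controls. After 72 h, CellTiter 96 AQueous One for 3 h at 37 °C, absorbance 490 nm. Inhibition = [1 − (OD490 treated/OD490 control)] × 100, triplicate; mean ± SE.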

Data set [2] can be described thus: Cytotoxicity against human KB cells assessed as inhibition of cell proliferation at 1 uM after 72 hrs by cell titer 96 aqueous one solution based assay. The data set is classed as functional. In short, it runs like this:
as §1

Data set [3] in a line: Antiproliferative activity against human KB cells after 72 hrs by cell titer 96 aqueous one solution based assay. The data set is classed as functional. In short, it runs like this: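 KB cells (NCI origin) in D-MEM with 10% fetal calf serum, penicillin, streptomycin and fungizone under 5% CO2. 600 cells/well, dosed 24 h after plating from DMSO stocks (1% DMSO final; DMSO-only controls). 72 h exposure, then CellTiter 96 AQueous One for 3 h at 37 °C, A490. IC50 (50% inhibition) from 5 nM–100 μM in separate duplicate experiments.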

Data set [4] can be described thus: Antiproliferative activity against human HCT116 cells after 72 hrs by cell titer 96 aqueous one solution based assay. Format: functional. Particulars: HCT-116, 72 h.
Data set [5] in a line: Antiproliferative activity against human HL60 cells after 72 hrs by cell titer 96 aqueous one solution based assay. Particulars: HL-60, 72 h. Format: functional.
A short description of data set [6]: Antiproliferative activity against human MRC5 cells after 72 hrs by cell titer 96 aqueous one solution based assay. The conditions noted are these: MRC5, 72 h.
Data set [7] is described as follows: Antiproliferative activity against human HCT116 cells at 1 to 10 uM after 72 hrs by cell titer 96 aqueous one solution based assay relative to control. Format: functional, HCT-116.
The nature of data set [8]: Antiproliferative activity against human HL60 cells at 1 to 10 uM after 72 hrs by cell titer 96 aqueous one solution based assay relative to control. Format: functional, HL-60.
The nature of data set [9]: Antiproliferative activity against human MRC5 cells at 1 to 10 uM after 72 hrs by cell titer 96 aqueous one solution based assay relative to control. Particulars: mrc5, 72 h.
Data set [10] can be described thus: Antiproliferative activity against human MDA435 cells after 72 hrs by cell titer 96 aqueous one solution based assay. The data set is classed as functional. Particulars: MDA-MB-435, 72 h.
Data set [11] is described as follows: Antiproliferative activity against mouse B16F10 cells after 72 hrs by neutral red staining based assay. The data set is classed as functional, cell-based. The conditions noted are these: B16-F10, 72 h. In short, it runs like this: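 Murine B16F10 (ATCC) in DMEM with pyruvate, 10% FBS, 2% glutamine, 1% pen-strep, 37 °C, 5% CO2. 20 000 cells/well dosed 24 h later (1% DMSO final). After 72 h, PBS rinse, neutral red 40 μg/mL for 3 h at 37 °C, destain with acetic acid/EtOH/H2O 1:50:49 for 30 min at RT, A540. IC50 over 10 ng/mL–10 μg/mL, separate duplicates.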

Data set [12] can be described thus: Antiproliferative activity against human MDA435 cells at 1 to 10 uM after 72 hrs by cell titer 96 aqueous one solution based assay relative to control. Format: functional, MDA-MB-435.
A short description of data set [13]: Antiproliferative activity against mouse B16F10 cells at 1 to 10 uM after 72 hrs by neutral red staining based assay relative to control. The data set is classed as functional, B16-F10. In short, it runs like this:
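B16F10 cells in supplemented DMEM at 37 °C, 5% CO2, 20 000/well, treated 24 h after plating with 1% DMSO final. After 72 h exposure, neutral red uptake (40 μg/mL, 3 h, 37 °C), acid-ethanol destain, absorbance 540 nm. Inhibition = [1 − (OD540 treated/OD540 control)] × 100 from triplicate experiments.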

As usually defined, the inhibition is the drop in the measured response relative to a control, in per cent. What is called IC50 is the point on the concentration scale where inhibition reaches its midpoint.

Consider `CCCCCCC[C@@H]1N=C(N)N2CCCC2=C1C(=O)OCCCCNC(=N)N`, for which the inhibition at 10 µM in data set [1] was determined as 100%. Further, the inhibition at 1 µM in data set [2] was determined as 80%. In [3], this compound came in with an IC50 of 100 to 200 nM.
Turning to `CCCCCCCC[C@@H]1N=C(N)N2CCCC2=C1C(=O)OCCCCNC(=N)N`, the inhibition at 10 µM in [1] was found to be 100%. The inhibition at 1 µM in [2] amounted to 86%. Further, the half-inhibitory concentration (IC50) in data set [3] is 300 nM; in [4] it was 3400 to 4200 nM; in data set [5] it was 8000 to 9100 nM; in data set [6], 3600 to 4100 nM. For the same compound, the Activity in data set [7], in data set [8] and in data set [9] was 100% each time.
As to `CC[C@H]1C=CCC[C@@]2(C[C@@H]3CC[C@@H]4[C@H](C(=O)OCCCCCCCCCCCCCCCC(=O)N(CCCN)CC(O)CCN)[C@]5(CCC[C@@H](C)O5)NC(=[N+]34)N2)O1` (stereo not given in full), the inhibition at 10 µM in data set [1] was 99%. Moreover, in [2], the inhibition at 1 µM was 100%. The IC50 was 5 nM in data set [3]; 7 nM in [4]; 9 to 15 nM in data set [10]; 4 to 6 nM in data set [5]; 200 nM in data set [11]. Moreover, the Activity in data set [7], in data set [12], in data set [8] and in data set [13] was 100% each time.
As for `CCCCCCCCC[C@@H]1N=C(N)N2CCCC2=C1C(=O)O`, in data set [1], the inhibition at 10 µM was determined as 72%. In addition, the inhibition at 1 µM in data set [2] was found to be 0%.
`CC[C@H]1C=CCC[C@@]2(C[C@@H]3CC[C@@H]4[C@H](C(=O)OCCCCCCCCCCCCCCCC(=O)O)[C@]5(CCCCO5)NC(=[N+]34)N2)O1`: the inhibition at 10 µM in data set [1] turned out to be 95%. The inhibition at 1 µM in data set [2] amounted to 80%. Also, the IC50 in [3] was in the range of 500 to 600 nM.
Consider `CC[C@H]1C=CCC[C@@]2(C[C@@H]3CC[C@@H]4[C@H](C(=O)OCCCCCCCCCCCCCCC(=O)N(CCCN)CC(O)CCN)[C@]5(CCC[C@@H](C)O5)NC(=[N+]34)N2)O1` (stereo not given in full), for which the inhibition at 10 µM in data set [1] came out at 100%. Moreover, the inhibition at 1 µM in data set [2] stood at 89%. The IC50 in data set [3] was 300 nM; in data set [4], 3100 to 3400 nM; in data set [5] it was 5000 to 5400 nM; in data set [6], 3200 to 3400 nM. Besides, the Activity in data set [7], in data set [8] and in [9] was 100% each time.
For `CCCCCCCCCc1cc2[n+](c(N)n1)CCC2`, the inhibition at 10 µM in [1] worked out at 99%. For the same compound, the inhibition at 1 µM in data set [2] turned out to be 82%. In addition, the IC50 is 200 to 400 nM in data set [3]; 740 to 840 nM in [4]; 320 to 860 nM in data set [10]; 1300 nM in data set [5]; 550 to 600 nM in [6]. Moreover, the Activity in data set [7], in data set [12], in data set [8] and in data set [9] was 100% throughout.
For the compound `CC[C@H]1C=CCC[C@@]2(C[C@@H]3CC[C@@H]4C[C@]5(CCC[C@@H](C)O5)NC(=[N+]43)N2)O1`, the inhibition at 10 µM in data set [1] is 84%. Further, the inhibition at 1 µM in [2] was 0%.
In the case of `CC[C@H]1C=CCC[C@@]2(C[C@@H]3CC[C@@H]4[C@H](C(=O)OCCCCCCCCCCCCCCCC(=O)O)[C@]5(CCC[C@@H](C)O5)NC(=[N+]34)N2)O1`, the inhibition at 10 µM in data set [1] came out at 97%. The inhibition at 1 µM in data set [2] came to 85%. This compound also came in with an IC50 in data set [3] of 500 to 600 nM.
Turning to `CC[C@H]1C=CCC[C@@]2(C[C@@H]3CC[C@@H]4[C@H](C(=O)OCCCCCCCCCCCCCCCCCC(=O)N(CCCN)CCCC(N)=O)[C@]5(CCC[C@@H](C)O5)NC(=[N+]34)N2)O1`, the inhibition at 10 µM in data set [1] amounted to 100%. For the same compound, the inhibition at 1 µM in data set [2] was determined as 100%. Further, the IC50 was in the range of 50 to 70 nM in [3] and 800 to 850 nM in data set [11]. Besides, in data set [13], the Activity is on record as 100%.
In the case of `CCCCCCCCCc1nc(N)[n+]2c(c1C(=O)OCCCCNC(=N)N)CCC2`, the inhibition at 10 µM in [1] stood at 98%. Moreover, the inhibition at 1 µM in data set [2] was 89%. Besides, the IC50 in data set [3] was 100 nM; in data set [4], 3400 to 3500 nM; in data set [5] it was 3600 to 5400 nM; in data set [6], 3400 to 3900 nM. In addition, the Activity in data set [7], in data set [8] and in data set [9] was 100% each time.
Consider `CCCCCCC[C@@H]1N=C(N)N2CCCC2=C1C(=O)O`, for which the inhibition at 10 µM in [1] was 96%. Besides, the inhibition at 1 µM in [2] is 61%. Also, the IC50 in data set [3] was 6700 to 7700 nM; in data set [4], 9900 nM; in data set [10] it was 9300 to 11000 nM; in [5], 3800 to 7100 nM. The Activity in [7], in [12] and in data set [8] was 100% in each case.
Turning to `CC[C@H]1C=CCC[C@@]2(C[C@@H]3CC[C@@H]4[C@H](C(=O)OCCCCCCCCCCCCCCCCC(=O)N(CCCN)CC(O)CCN)[C@]5(CCC[C@@H](C)O5)NC(=[N+]34)N2)O1` (stereo not given in full), the inhibition at 10 µM in data set [1] worked out at 100%. Also, the inhibition at 1 µM in data set [2] was found to be 96%. For the same compound, the half-inhibitory concentration (IC50) in [3] was 5 to 20 nM; in data set [4], 20 to 50 nM; in data set [10], 40 to 70 nM; in data set [5], 10 to 30 nM; in [11], 200 nM. The Activity in data set [7], in [12], in [8] and in data set [13] was 100% each time.
As to `CCCCCCCCC[C@@H]1N=C(N)N2CCCC2=C1C(=O)OCCCCNC(=N)N`, in data set [1], the inhibition at 10 µM was found to be 100%. The inhibition at 1 µM in [2] turned out to be 97%. Further, half-maximal inhibition in data set [3] (IC50) was put at 30 nM.
